This passage reports IC50 results from ChEMBL document CHEMBL4190289, “Antifungal and Cytotoxic β-Resorcylic Acid Lactones from a Paecilomyces Species” (J Nat Prod, 2017).

The test system of assay [1] is A549. Description: Cytotoxicity against human A549 cells after 72 hrs by MTT assay. In kind it is functional, cell-based. As to conditions: A549, 72 h. In outline: (§1)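 MTT colorimetric readout. DMSO stocks serially diluted in culture medium to final 50, 10, 2, 0.4, 0.08 and 0.016 μM, quadruplicate wells per concentration. Adriamycin as positive control. Inhibition rate computed from treated, control and blank OD. IC50 by nonlinear regression of logistic dose–response curves. Means ± SD of three independent experiments.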
(Tetrazolium dyes change colour on reduction, which living cells bring about.)

For assay [2], the system named is Fusarium verticillioides. Description: Antifungal activity against Fusarium verticillioides after 8 hrs by conidial germination assay. In kind it is functional, organism-based. The method in brief: (§2)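 Conidia from PDA cultures (P. litchii 7-day-old, F. verticillioides 3-day-old), diluted in half-strength PDB, counted and used immediately. Samples in DMSO as 2-fold series; final 0.625 to 80 μg/mL. Incubated 8 h at 30 °C, 150 rpm. Germination scored microscopically (germ tube ≥1.5× spore diameter), >200 conidia per replicate, triplicate. Thiram positive, DMSO negative control. IC50 from logistic nonlinear regression.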

The subject of assay [3] is HeLa. Nature of the assay: Cytotoxicity against human HeLa cells after 72 hrs by MTT assay. In kind it is functional, cell-based. In outline: as §1
Assay [4] concerns Phytophthora litchii. Description: Antifungal activity against Peronophythora litchii after 8 hrs by conidial germination assay. In kind it is functional, organism-based. The method in brief: as §2
In assay [5] the test system is MCF7. Nature of the assay: Cytotoxicity against human MCF7 cells after 72 hrs by MTT assay. It is filed as functional, cell-based. As to conditions: MCF7, 72 h. The method in brief:
as §1

Counter-ions that a name gives are not always drawn. Bounds are passed on as bounds.

As for `COc1cc(O)c2c(c1)[C@H]1O[C@@H]1CC1=C(O)C(=O)C[C@@H]1C[C@H](C)OC2=O`, the IC50 in assay [1] is more than 10 µM; in assay [2] it was more than 100 µM; in assay [3] it was more than 10 µM; in assay [4], more than 100 µM; in assay [5], more than 10 µM.

Regarding `C[C@@H]1C[C@H]2C=CC[C@H](CC(=O)Cc3cc(O)cc(O)c3C(=O)O1)O2`, the half-inhibitory concentration (IC50) was 4.1 µM in assay [1]; more than 100 µM in assay [2]; 3.9 µM in assay [3]; 41 µM in assay [4]; 4.9 µM in assay [5].

Turning to `C[C@@H]1C/C=C/CC[C@@H](O)CC(=O)Cc2cc(O)cc(O)c2C(=O)O1`, the IC50 in assay [1] is more than 10 µM; in assay [2], more than 100 µM; in assay [3] it was more than 10 µM; in assay [4], more than 100 µM; in assay [5], more than 10 µM.

`C[C@H]1C/C=C/CC(=O)CC/C=C/c2cc(O)cc(O)c2C(=O)O1`: the IC50 in assay [1] is 3.9 µM; in assay [2], more than 100 µM; in assay [3] it was 3.6 µM; in assay [4] it was more than 100 µM; in assay [5] it was 6.9 µM.

As for `C[C@@H]1C/C=C/CC/C=C\C(=O)Cc2cc(O)cc(O)c2C(=O)O1`, the IC50 is 4.1 µM in assay [1]; more than 100 µM in assay [2]; 3.6 µM in assay [3]; 9.2 µM in assay [4]; 1.7 µM in assay [5].

Turning to `COc1cc(O)c2c(c1)[C@H]1O[C@@H]1CC1=C(O)C(=O)C[C@H]1C[C@H](C)OC2=O`, the IC50 was more than 10 µM in assay [1]; more than 100 µM in assay [2]; more than 10 µM in assay [3]; more than 100 µM in assay [4]; more than 10 µM in assay [5].

Consider `C[C@@H]1Cc2ccccc2C(=O)Cc2cc(O)cc(O)c2C(=O)O1`, for which the IC50 in assay [1] is more than 10 µM; in assay [2], more than 100 µM; in assay [3], more than 10 µM; in assay [4], more than 100 µM; in assay [5], more than 10 µM.

With `CO[C@@H]1CC/C=C/C[C@@H](C)OC(=O)c2c(O)cc(O)cc2CC(=O)C1`, the IC50 was more than 10 µM in assay [1]; more than 100 µM in assay [2]; more than 10 µM in assay [3]; 19.3 µM in assay [4]; more than 10 µM in assay [5].

`C[C@@H]1C/C=C/CC/C=C/C(=O)Cc2cc(O)cc(O)c2C(=O)O1`: the IC50 in assay [1] was 1.7 µM; in assay [2], more than 100 µM; in assay [3] it was 2.7 µM; in assay [4] it was 9.8 µM; in assay [5], 4.1 µM.

With `COc1cccc2c1C(=O)c1c(O)c3c(c(O)c1C2=O)C[C@@](O)(C(=O)CO)C[C@@H]3O[C@H]1C[C@H](N)[C@H](O)[C@H](C)O1` [DOXORUBICIN HYDROCHLORIDE], the values for the IC50 in assay [1] and in assay [3] were 0.1 µM and 0.3 µM, respectively.

Take `COc1cc(O)c2c(c1)[C@H]1O[C@@H]1C[C@H](O)[C@H](O)C(=O)/C=C\C[C@H](C)OC2=O` [HYPOTHEMYCIN]: the IC50 in assay [1] was 1 µM; in assay [2], 1.1 µM; in assay [3], 1 µM; in assay [4], 1.9 µM; in assay [5] it was 3.3 µM.

With `C[C@@H]1C[C@H]2O[C@@H]2CC/C=C/C(=O)Cc2cc(O)cc(O)c2C(=O)O1` [MONOCILLIN III], the IC50 is 2.1 µM in assay [1]; more than 100 µM in assay [2]; 3.4 µM in assay [3]; 12 µM in assay [4]; more than 10 µM in assay [5].

In the case of `C[C@@H]1C/C=C/CCCCC(=O)Cc2cc(O)cc(O)c2C(=O)O1` [MONOCILLIN IV], the IC50 in assay [1] was more than 10 µM; in assay [2], more than 100 µM; in assay [3] it was more than 10 µM; in assay [4], 33.6 µM; in assay [5] it was 3.6 µM.

`C[C@@H]1C[C@H]2O[C@@H]2/C=C\C=C\C(=O)Cc2cc(O)cc(O)c2C(=O)O1` [MONOCILLIN I]: the IC50 was 2.6 µM in assay [1]; more than 100 µM in assay [2]; 2.7 µM in assay [3]; 7.9 µM in assay [4]; 8.1 µM in assay [5].

For `C[C@@H]1C[C@H]2O[C@@H]2/C=C\C=C\C(=O)Cc2c(Cl)c(O)cc(O)c2C(=O)O1` [RADICICOL], the IC50 was 0.1 µM in assay [1]; 8 µM in assay [2]; 0.1 µM in assay [3]; 1.4 µM in assay [4]; 0.4 µM in assay [5].

Take `CN(C)C(=S)SSC(=S)N(C)C` [THIRAM]: the IC50 in assay [2] came out at 1.7 µM; in assay [4], 4.6 µM.

The IC50 is the concentration at which inhibition is half-maximal.
